This passage reports MIC results from ChEMBL document CHEMBL1132751, “Structure-activity relationships of trans-3,5-disubstituted pyrrolidinylthio-1beta-methylcarbapenems. Part 1: J-111,347 and related compounds” (2000).

Values after ≈ are worked out from the molar mass of the structure shown.

Common to all, as to type: functional
The subject of assay [1] is Staphylococcus aureus. The assay is described as follows: In vitro antibacterial activity was determined against Staphylococcus aureus 209P NIHJ JCI.
Assay [2] has as its system Escherichia coli. In words: In vitro antibacterial activity was determined against Escherichia coli NIHJ JC2.
Assay [3] deals with Staphylococcus epidermidis. In words: In vitro antibacterial activity was determined against methicillin-resistant Staphylococcus epidermidis MB5181. The method in brief:
(§1)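 Minimum inhibitory concentration determined by agar dilution. The S. aureus pMS520/Smith and S. epidermidis MB5181 strains are methicillin-resistant isolates.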

The subject of assay [4] is Pseudomonas aeruginosa. In words: In vitro antibacterial activity was determined against Pseudomonas aeruginosa AK109.
The subject of assay [5] is Pseudomonas aeruginosa. In words: In vitro antibacterial activity was determined against ceftazidime- resistant Pseudomonas aeruginosa AKR17. The gist of the method: as §1
Assay [6] deals with Staphylococcus aureus. The assay is described as follows: In vitro antibacterial activity was determined against methicillin-resistant Staphylococcus aureus pMS520/Smith. The gist of the method: as §1
Assay [7] has as its system Staphylococcus aureus. The assay is described as follows: TIn vitro antibacterial activity against methicillin-resistant Staphylococcus aureus pMS520/Smith. The method in brief:
as §1

A word on the MIC: it is the smallest concentration in the dilution series that meets the test's criterion for growth inhibition. Higher therefore signals weaker potency.

Take `C[C@@H](O)[C@H]1C(=O)N2C(C(=O)O)=C(SCCNC=N)C[C@H]12.O`: the minimal inhibitory concentration (MIC) in assay [1] is less than 0.006 µg/mL; in assay [2], 0.01 µg/mL; in assay [3], 50 µg/mL; in assay [4] it was 1.56 µg/mL; in assay [5], 3.13 µg/mL; in assay [6], 50 µg/mL.
Consider `C[C@@H](O)[C@H]1C(=O)N2C(C(=O)O)=C(S[C@@H]3CN[C@@H](c4ccc(CN)cc4)C3)[C@H](C)[C@H]12`, for which the minimum inhibitory concentration (MIC) was less than 0.006 µg/mL in assay [1]; 0.025 µg/mL (≈ 0.0599 µM) in assay [2]; 1.56 µg/mL (≈ 3.74 µM) in assay [3]; 0.39 µg/mL (≈ 0.934 µM) in assay [4]; 3.13 µg/mL (≈ 7.5 µM) in assay [5]; 0.78 µg/mL (≈ 1.87 µM) in assay [6].
As to `C[C@@H](O)[C@H]1C(=O)N2C(C(=O)O)=C(S[C@@H]3CN[C@H](CNc4ccccc4)C3)[C@H](C)[C@H]12`, the MIC in assay [1] is less than 0.006 µg/mL; in assay [2] it was 0.05 µg/mL (≈ 0.12 µM); in assay [3] it was 6.25 µg/mL (≈ 15 µM); in assay [4], 12.5 µg/mL (≈ 29.9 µM); in assay [5] it was 25 µg/mL (≈ 59.9 µM); in assay [6] it was 12.5 µg/mL (≈ 29.9 µM).
For `C[C@@H](O)[C@H]1C(=O)N2C(C(=O)O)=C(S[C@@H]3CN[C@H](CNc4ccc(CN)cc4)C3)[C@H](C)[C@H]12`, the MIC in assay [1] was less than 0.006 µg/mL; in assay [2], 0.025 µg/mL (≈ 0.056 µM); in assay [3], 6.25 µg/mL (≈ 14 µM); in assay [4], 1.56 µg/mL (≈ 3.49 µM); in assay [5] it was 12.5 µg/mL (≈ 28 µM); in assay [6], 3.13 µg/mL (≈ 7.01 µM).
As for `C[C@@H](O)[C@H]1C(=O)N2C(C(=O)O)=C(S[C@@H]3CN[C@H](COc4ccc(CN)cc4)C3)[C@H](C)[C@H]12`, the MIC was less than 0.006 µg/mL in assay [1]; 0.025 µg/mL (≈ 0.0559 µM) in assay [2]; 6.25 µg/mL (≈ 14 µM) in assay [3]; 1.56 µg/mL (≈ 3.49 µM) in assay [4]; 12.5 µg/mL (≈ 27.9 µM) in assay [5]; 3.13 µg/mL (≈ 6.99 µM) in assay [6].
`C[C@@H](O)[C@H]1C(=O)N2C(C(=O)O)=C(S[C@@H]3CN[C@H](c4ccc(CN)cc4)C3)[C@H](C)[C@H]12`: the MIC in assay [1] was less than 0.006 µg/mL; in assay [2] it was 0.025 µg/mL (≈ 0.0599 µM); in assay [3] it was 3.13 µg/mL (≈ 7.5 µM); in assay [4], 0.78 µg/mL (≈ 1.87 µM); in assay [7], 1.56 µg/mL (≈ 3.74 µM); in assay [5] it was 6.25 µg/mL (≈ 15 µM).
As for `C[C@@H](O)[C@H]1C(=O)N2C(C(=O)O)=C(S[C@@H]3CN[C@H](Cc4ccc(CN)cc4)C3)[C@H](C)[C@H]12`, the MIC was less than 0.006 µg/mL in assay [1]; 0.025 µg/mL (≈ 0.0579 µM) in assay [2]; 3.13 µg/mL (≈ 7.25 µM) in assay [3]; 0.39 µg/mL (≈ 0.904 µM) in assay [4]; 6.25 µg/mL (≈ 14.5 µM) in assay [5]; 3.13 µg/mL (≈ 7.25 µM) in assay [6].
Turning to `C[C@@H](O)[C@H]1C(=O)N2C(C(=O)O)=C(S[C@@H]3CN[C@@H](CSc4ccc(CN)cc4)C3)[C@H](C)[C@H]12`, the MIC in assay [1] was less than 0.006 µg/mL; in assay [2], 0.05 µg/mL (≈ 0.108 µM); in assay [3], 3.13 µg/mL (≈ 6.75 µM); in assay [4], 1.56 µg/mL (≈ 3.36 µM); in assay [5], 12.5 µg/mL (≈ 27 µM); in assay [6] it was 3.13 µg/mL (≈ 6.75 µM).
Consider `CN[C@H](CC(C)C)C(=O)N[C@H]1C(=O)N[C@@H](CC(N)=O)C(=O)N[C@H]2C(=O)N[C@H]3C(=O)N[C@H](C(=O)N[C@H](C(=O)O)c4cc(O)cc(O)c4-c4cc3ccc4O)[C@H](O)c3ccc(c(Cl)c3)Oc3cc2cc(c3O[C@@H]2O[C@H](CO)[C@@H](O)[C@H](O)[C@H]2O[C@H]2C[C@](C)(N)[C@H](O)[C@H](C)O2)Oc2ccc(cc2Cl)[C@H]1O` [VANCOMYCIN], for which the MIC in assay [2] was more than 100 µg/mL; in assay [4], more than 100 µg/mL; in assay [5], more than 100 µg/mL; in assay [6] it was 0.78 µg/mL (≈ 0.538 µM).
Consider `C[C@@H](O)[C@H]1C(=O)N2C(C(=O)O)=C(S[C@@H]3CN[C@H](CCc4ccccc4)C3)[C@H](C)[C@H]12`, for which the MIC in assay [1] is less than 0.006 µg/mL; in assay [2], 0.05 µg/mL (≈ 0.12 µM); in assay [3], 3.13 µg/mL (≈ 7.51 µM); in assay [4], 25 µg/mL (≈ 60 µM); in assay [5] it was more than 50 µg/mL; in assay [6] it was 6.25 µg/mL (≈ 15 µM).
Consider `C[C@@H](O)[C@H]1C(=O)N2C(C(=O)O)=C(S[C@@H]3CN[C@H](COc4ccccc4)C3)[C@H](C)[C@H]12`, for which the minimal inhibitory concentration (MIC) in assay [1] is 0.012 µg/mL (≈ 0.0287 µM); in assay [2] it was 0.39 µg/mL (≈ 0.932 µM); in assay [3] it was 25 µg/mL (≈ 59.7 µM); in assay [4], 25 µg/mL (≈ 59.7 µM); in assay [5], more than 50 µg/mL; in assay [6] it was 25 µg/mL (≈ 59.7 µM).
For the compound `C[C@@H](O)[C@H]1C(=O)N2C(C(=O)O)=C(S[C@@H]3CN[C@H](CSc4ccc(CN)cc4)C3)[C@H](C)[C@H]12`, the minimal inhibitory concentration (MIC) is less than 0.006 µg/mL in assay [1]; 0.025 µg/mL (≈ 0.0539 µM) in assay [2]; 3.13 µg/mL (≈ 6.75 µM) in assay [3]; 0.78 µg/mL (≈ 1.68 µM) in assay [4]; 3.13 µg/mL (≈ 6.75 µM) in assay [5]; 1.56 µg/mL (≈ 3.36 µM) in assay [6].
For the compound `C[C@@H](O)[C@H]1C(=O)N2C(C(=O)O)=C(S[C@@H]3CN[C@H](CSc4ccccc4)C3)[C@H](C)[C@H]12`, the minimal inhibitory concentration (MIC) in assay [1] was less than 0.006 µg/mL; in assay [2] it was 0.1 µg/mL (≈ 0.23 µM); in assay [3] it was 3.13 µg/mL (≈ 7.2 µM); in assay [4], 50 µg/mL (≈ 115 µM); in assay [5], 50 µg/mL (≈ 115 µM); in assay [6] it was 6.25 µg/mL (≈ 14.4 µM).
As to `C[C@@H](O)[C@H]1C(=O)N2C(C(=O)O)=C(S[C@@H]3CN[C@H](CCc4ccc(CN)cc4)C3)[C@H](C)[C@H]12`, the MIC is less than 0.006 µg/mL in assay [1]; 0.025 µg/mL (≈ 0.0561 µM) in assay [2]; 25 µg/mL (≈ 56.1 µM) in assay [3]; 0.78 µg/mL (≈ 1.75 µM) in assay [4]; 6.25 µg/mL (≈ 14 µM) in assay [5]; 3.13 µg/mL (≈ 7.02 µM) in assay [6].
As for `C[C@@H](O)[C@H]1C(=O)N2C(C(=O)O)=C(S[C@@H]3CN[C@H](Cc4ccccc4)C3)[C@H](C)[C@H]12`, the MIC in assay [1] was less than 0.006 µg/mL; in assay [2], 0.1 µg/mL (≈ 0.248 µM); in assay [3], 3.13 µg/mL (≈ 7.78 µM); in assay [4], 25 µg/mL (≈ 62.1 µM); in assay [5] it was more than 50 µg/mL; in assay [6], 6.25 µg/mL (≈ 15.5 µM).
As for `C[C@@H](O)[C@H]1C(=O)N2C(C(=O)O)=C(S[C@@H]3CN[C@@H](Cc4ccc(CN)cc4)C3)[C@H](C)[C@H]12`, the MIC in assay [1] was 0.05 µg/mL (≈ 0.116 µM); in assay [2], 0.39 µg/mL (≈ 0.904 µM); in assay [3], 12.5 µg/mL (≈ 29 µM); in assay [4], 25 µg/mL (≈ 57.9 µM); in assay [5] it was more than 100 µg/mL; in assay [6], 12.5 µg/mL (≈ 29 µM).
